Measured values taken from ChEMBL document CHEMBL2331504, “New pyrazole derivatives containing 1,2,4-triazoles and benzoxazoles as potent antimicrobial and analgesic agents” (2013).
In brackets after ≈: the same amount, converted by molar mass.

Assays:
Assay type in all cases: functional
[1] = tested on: Rattus norvegicus; experiment: Analgesic activity against Wistar albino rat at 200 mg/kg, ip measured immediately after 60 mins post compound treatment by tail flick method (reference value: 4.18 +/- 0.13 %); conditions: 1 h, route intraperitoneal, read-out: INH
[2] = tested on: Pseudomonas aeruginosa; experiment: Antimicrobial activity against Pseudomonas aeruginosa after 16 hrs by serial dilution method
Procedure, shortened: (§1)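 Tube broth serial dilution in trypticase soya broth, from 1 mg/mL DMF stocks. Cultures were grown 6 h at 37 °C, adjusted to a McFarland standard, then diluted to a 10^5 cfu/mL inoculum. Tubes were incubated 16 h at 37 °C, alongside inoculum and broth controls and ceftriaxone or fluconazole reference. MIC was read as the tubes showing no visible growth.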

[3] = tested on: Escherichia coli; experiment: Antimicrobial activity against Escherichia coli after 16 hrs by serial dilution method; procedure, shortened: as §1
[4] = tested on: Rattus norvegicus; experiment: Analgesic activity against Wistar albino rat at 200 mg/kg, ip measured immediately after 120 mins post compound treatment by tail flick method (reference value: 2.22 +/- 0.07 %); conditions: 2 h, route intraperitoneal, read-out: INH
[5] = tested on: Bacillus subtilis; experiment: Antimicrobial activity against Bacillus subtilis after 16 hrs by serial dilution method; procedure, shortened: as §1
[6] = tested on: Staphylococcus aureus; experiment: Antimicrobial activity against Staphylococcus aureus after 16 hrs by serial dilution method; procedure, shortened: as §1
[7] = tested on: Rattus norvegicus; experiment: Analgesic activity against Wistar albino rat at 200 mg/kg, ip measured immediately after 30 mins post compound treatment by tail flick method (reference value: 4.20 +/- 0.12 %); conditions: 0.5 h, route intraperitoneal
[8] = tested on: Candida albicans; experiment: Antimicrobial activity against Candida albicans after 16 hrs by serial dilution method; procedure, shortened: as §1
[9] = tested on: Rattus norvegicus; experiment: Analgesic activity against Wistar albino rat at 200 mg/kg, ip measured immediately after compound administration by tail flick method (reference value: 1.9 +/- 0.12 %); conditions: route intraperitoneal, read-out: INH
[10] = tested on: Rattus norvegicus; experiment: Analgesic activity against Wistar albino rat at 2 mg/kg, ip measured immediately after 30 mins post compound treatment by tail flick method (reference value: 4.20 +/- 0.12 %); conditions: 0.5 h, route intraperitoneal
[11] = tested on: Rattus norvegicus; experiment: Analgesic activity against Wistar albino rat at 2 mg/kg, ip measured immediately after 60 mins post compound treatment by tail flick method (reference value: 4.18 +/- 0.13 %); conditions: 1 h, route intraperitoneal
[12] = tested on: Rattus norvegicus; experiment: Analgesic activity against Wistar albino rat at 2 mg/kg, ip measured immediately after compound administration by tail flick method (reference value: 1.9 +/- 0.12 %); conditions: route intraperitoneal
[13] = tested on: Rattus norvegicus; experiment: Analgesic activity against Wistar albino rat at 2 mg/kg, ip measured immediately after 120 mins post compound treatment by tail flick method (reference value: 2.22 +/- 0.07 %); conditions: 2 h, route intraperitoneal

SMILES	tail-flick reaction time at 200 mg/kg [1]	MIC [2]	MIC [3]	tail flick reaction time at 200 mg/kg [4]	MIC [5]	MIC [6]	inhibition in vivo at 200 mg/kg [7]	MIC [8]	tail-flick reaction time at 200 mg/kg [9]	inhibition in vivo at 2 mg/kg [10]	inhibition in vivo at 2 mg/kg [11]	inhibition in vivo at 2 mg/kg [12]	inhibition in vivo at 2 mg/kg [13]
Clc1ccc(-c2n[nH]cc2/C=N/Nc2nc3cc(Cl)cc(Cl)c3o2)c(Cl)c1	3.05%	3.12 µg/mL (≈ 7.08 µM)	12.5 µg/mL (≈ 28.3 µM)	3.2%	6.25 µg/mL (≈ 14.2 µM)	12.5 µg/mL (≈ 28.3 µM)	2.92%	12.5 µg/mL (≈ 28.3 µM)	2.75%	–	–	–	–
CSc1ccc(-c2n[nH]cc2/C=N/NC(=O)CSc2nc3ccccc3o2)cc1	3.53%	6.25 µg/mL (≈ 14.8 µM)	6.25 µg/mL (≈ 14.8 µM)	3.83%	12.5 µg/mL (≈ 29.5 µM)	6.25 µg/mL (≈ 14.8 µM)	3.15%	12.5 µg/mL (≈ 29.5 µM)	3.05%	–	–	–	–
Clc1cc(Cl)c2oc(N/N=C/c3c[nH]nc3-c3ccc(-c4ccccc4)cc3)nc2c1	2.77%	12.5 µg/mL (≈ 27.9 µM)	12.5 µg/mL (≈ 27.9 µM)	2.95%	25 µg/mL (≈ 55.8 µM)	12.5 µg/mL (≈ 27.9 µM)	2.65%	25 µg/mL (≈ 55.8 µM)	2.43%	–	–	–	–
O=C(CSc1nc2ccccc2o1)N/N=C/c1c[nH]nc1-c1cc(Cl)sc1Cl	2.93%	6.25 µg/mL (≈ 13.8 µM)	3.12 µg/mL (≈ 6.91 µM)	3.06%	3.12 µg/mL (≈ 6.91 µM)	6.25 µg/mL (≈ 13.8 µM)	2.82%	25 µg/mL (≈ 55.3 µM)	2.55%	–	–	–	–
CSc1ccc(-c2n[nH]cc2/C=N/n2c(S)nnc2-c2ccncc2)cc1	2.83%	6.25 µg/mL (≈ 15.9 µM)	3.12 µg/mL (≈ 7.94 µM)	2.9%	3.12 µg/mL (≈ 7.94 µM)	3.12 µg/mL (≈ 7.94 µM)	2.77%	12.5 µg/mL (≈ 31.8 µM)	2.62%	–	–	–	–
O=C(CSc1nc2ccccc2o1)N/N=C/c1c[nH]nc1-c1ccc(Cl)cc1Cl	3.45%	6.25 µg/mL (≈ 14 µM)	3.12 µg/mL (≈ 7 µM)	3.62%	6.25 µg/mL (≈ 14 µM)	12.5 µg/mL (≈ 28 µM)	3.38%	12.5 µg/mL (≈ 28 µM)	2.27%	–	–	–	–
CO/N=C(\C(=O)N[C@@H]1C(=O)N2C(C(=O)O)=C(CSc3nc(=O)c(O)nn3C)CS[C@H]12)c1csc(N)n1 [CEFTRIAXONE]	–	1.61 µg/mL (≈ 2.91 µM)	1.61 µg/mL (≈ 2.91 µM)	–	1.61 µg/mL (≈ 2.91 µM)	3.12 µg/mL (≈ 5.63 µM)	–	–	–	–	–	–	–
Sc1nnc(COc2cccc3ccccc23)n1/N=C/c1c[nH]nc1-c1cc(Cl)sc1Cl	2.28%	1.61 µg/mL (≈ 3.22 µM)	3.12 µg/mL (≈ 6.23 µM)	2.2%	1.61 µg/mL (≈ 3.22 µM)	1.61 µg/mL (≈ 3.22 µM)	2.52%	6.25 µg/mL (≈ 12.5 µM)	2.67%	–	–	–	–
CSc1ccc(-c2n[nH]cc2/C=N/Nc2nc3cc(Cl)cc(Cl)c3o2)cc1	3.57%	12.5 µg/mL (≈ 29.9 µM)	12.5 µg/mL (≈ 29.9 µM)	3.63%	12.5 µg/mL (≈ 29.9 µM)	6.25 µg/mL (≈ 14.9 µM)	3.42%	25 µg/mL (≈ 59.8 µM)	3.25%	–	–	–	–
Cc1ccc(-c2nnc(S)n2/N=C/c2c[nH]nc2-c2ccc(Cl)cc2Cl)cn1	4.15%	1.61 µg/mL (≈ 3.75 µM)	3.12 µg/mL (≈ 7.26 µM)	2.98%	1.61 µg/mL (≈ 3.75 µM)	3.12 µg/mL (≈ 7.26 µM)	3.5%	6.25 µg/mL (≈ 14.5 µM)	2.93%	–	–	–	–
CC(C)=CCN1CC[C@]2(C)c3cc(O)ccc3C[C@H]1[C@H]2C [(+)-PENTAZOCINE]	–	–	–	–	–	–	–	–	–	2.17%	2.18%	1.9%	2.22%
Sc1nnc(COc2cccc3ccccc23)n1/N=C/c1c[nH]nc1-c1ccc(Cl)cc1Cl	2.25%	1.61 µg/mL (≈ 3.26 µM)	3.12 µg/mL (≈ 6.31 µM)	3.08%	3.12 µg/mL (≈ 6.31 µM)	6.25 µg/mL (≈ 12.6 µM)	2.93%	12.5 µg/mL (≈ 25.2 µM)	2.85%	–	–	–	–
Clc1cc(Cl)c2oc(N/N=C/c3c[nH]nc3-c3cc(Cl)sc3Cl)nc2c1	3.07%	3.12 µg/mL (≈ 6.99 µM)	3.12 µg/mL (≈ 6.99 µM)	3.1%	6.25 µg/mL (≈ 14 µM)	3.12 µg/mL (≈ 6.99 µM)	3.03%	12.5 µg/mL (≈ 28 µM)	2.98%	–	–	–	–
OC(Cn1cncn1)(Cn1cncn1)c1ccc(F)cc1F [FLUCONAZOLE]	–	–	–	–	–	–	–	6.25 µg/mL (≈ 20.4 µM)	–	–	–	–	–
O=C(CSc1nc2ccccc2o1)N/N=C/c1c[nH]nc1-c1ccc(-c2ccccc2)cc1	3.43%	12.5 µg/mL (≈ 27.6 µM)	25 µg/mL (≈ 55.1 µM)	3.63%	12.5 µg/mL (≈ 27.6 µM)	12.5 µg/mL (≈ 27.6 µM)	3.27%	25 µg/mL (≈ 55.1 µM)	3.13%	–	–	–	–
